pIC50: −log10 of the molar value. ≈ marks a conversion by molar mass, not a printed value. Calls of active or inactive are those of the source. No cut-off for these calls is given here.
Experiments:
LoVo [1] = assay: Antitumor activity against human LoVo cells xenografted in nude BALB/c mouse assessed as reduction in tumor volume at 25 mg/kg, po administered QD for 19 days; assay type: functional, organism-based; parameters: dose 25 mg/kg
Method in brief: (§1)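 LoVo colorectal xenograft grown subcutaneously in female BALB/c nude mice, run at EpiStem. Compound given orally daily at 25 or 50 mg/kg; tumor volume followed.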

PC-3 = assay: Ratio of GI50 for SAHA to compound for human PC3 cells after 72 hrs by WST-1 assay; assay type: functional
Method in brief: (§2)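 Cells seeded at (1-5) × 10³/well in serum-containing medium and grown 24 h at 37 °C, 5% CO₂. They were then exposed for 72 h to HDAC inhibitor (0.6-10000 nM), with SAHA run alongside in the same panel. WST-1 was added for the final 4 h and read at 450 nm (650 nm reference). GI50 taken as 50% inhibition of the vehicle response, n = 6.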

Histone deacetylase 2 = Histone deacetylase 2 (Homo sapiens, UniProt Q92769); assay: Inhibition of human recombinant HDAC2 using fluor de Lys as substrate by fluorometric analysis
HCT-116 [2] = assay: Antitumor activity against human HCT116 cells xenografted in BALB/c mouse assessed as suppression of tumor growth at 50 mg/kg, po administered QD for 14 days; assay type: functional, organism-based; parameters: dose 50 mg/kg
Method in brief: (§3)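 HCT116 xenografts in female nude BALB/c mice, run at EpiStem. Oral daily dosing for 14 days in 5% DMSO-saline at 50 or 75 mg/kg. Tumor volume measured relative to start; drug concentrations in tumor and plasma measured.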

[3] = AUC (0 to t) in spleen of CD1 mouse at 3 mg/kg, po; assay type: ADME, organism-based; parameters: dose 3 mg/kg, route oral
Method in brief: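 Oral cassette PK in CD1 mice: four compounds per cassette, each at 3 mg/kg po. AUC0-t (ng h/mL) measured in plasma and spleen; spleen/plasma AUC ratio reported.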

COR-L23 [4] = assay: Ratio of GI50 for SAHA to compound for human COR-L23 cells after 72 hrs by WST-1 assay; assay type: functional; method in brief: as §2
HCT-116 [5] = assay: Cell cycle arrest in human HCT116 cells assessed as accumulation at G2/M phase at 300 nM after 15 hrs by propidium iodide staining based flow cytometric analysis; assay type: functional
[6] = Aqueous solubility of the compound in PBS at pH 5.5; assay type: physicochemical
DU-145 = assay: Ratio of GI50 for SAHA to compound for human DU145 cells after 72 hrs by WST-1 assay; assay type: functional; method in brief: as §2
[7] = Half life in dog at 10 mg/kg, po; assay type: ADME, organism-based, Canis lupus familiaris; parameters: dose 10 mg/kg, route oral; conditions: in vivo
Method in brief: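 Dog single dose: iv 1 mg/kg in 5% DMSO-HPβC (11.25% w/v); po 10 mg/kg in 5% DMSO-saline. AUC0-t in ng h/mL, clearance in (mL/min)/kg, t1/2 in h, F in %.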

A549 = assay: Ratio of GI50 for SAHA to compound for human A549 cells after 72 hrs by WST-1 assay; assay type: functional; method in brief: as §2
LoVo [8] = assay: Antitumor activity against human LoVo cells xenografted in nude BALB/c mouse assessed as reduction in tumor volume at 50 mg/kg, po administered QD for 19 days; assay type: functional, organism-based; parameters: dose 50 mg/kg; method in brief: as §1
[9] = Clearance in rat at 1 mg/kg, iv; assay type: ADME, organism-based; parameters: dose 1 mg/kg, route intravenous; conditions: in vivo
Method in brief: (§4)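 Rat single dose, iv 1 mg/kg or po 10 mg/kg, both in 1% DMSO-HPβC (11.25% w/v). AUC0-t in ng h/mL, clearance in (mL/min)/kg, t1/2 in h, F in %.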

HepG2 = assay: Ratio of GI50 for SAHA to compound for human HepG2 cells after 72 hrs by WST-1 assay; assay type: functional; method in brief: as §2
A2780 [10] = assay: Ratio of GI50 for SAHA to compound for human A2780 cells after 72 hrs by WST-1 assay; assay type: functional; method in brief: as §2
LoVo [11] = assay: Ratio of GI50 for SAHA to compound for human LoVo cells after 72 hrs by WST-1 assay; assay type: functional; method in brief: as §2
A2780 [12] = assay: Antiproliferative activity against human A2780 cells after 72 hrs by WST-1 assay; assay type: functional; conditions: Homo sapiens, A2780, 72 h
Method in brief: (§5)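 Cells seeded at (1-5) × 10³/well in serum-containing medium for 24 h at 37 °C, 5% CO₂. Inhibitor added at 0.6-10000 nM for 72 h, with WST-1 pulse over the final 4 h. Formazan read at 450 nm (reference 650 nm). Expressed as % inhibition of vehicle response; GI50 is the concentration inhibiting 50% of vehicle response; n = 6 replicates.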

MIA PaCa-2 = assay: Ratio of GI50 for SAHA to compound for human MIAPaCa2 cells after 72 hrs by WST-1 assay; assay type: functional; method in brief: as §2
COR-L23 [13] = assay: Ratio of GI50 for SAHA to compound for doxorubicin-resistant human COR-L23 cells after 72 hrs by WST-1 assay; assay type: functional; method in brief: as §2
Rattus norvegicus [14] = assay: AUC (0 to t) in rat at 10 mg/kg, po; assay type: ADME, organism-based, Plasma; parameters: dose 10 mg/kg, route oral; conditions: in vivo; method in brief: as §4
Rattus norvegicus [15] = assay: AUC (0 to t) in rat at 1 mg/kg, iv; assay type: ADME, organism-based, Plasma; parameters: dose 1 mg/kg, route intravenous; conditions: in vivo; method in brief: as §4
HuT78 = assay: Ratio of GI50 for SAHA to compound for human HUT78 cells after 72 hrs by WST-1 assay; assay type: functional; method in brief: as §2
HCT-116 [16] = assay: Ratio of GI50 for SAHA to compound for human HCT116 cells after 72 hrs by WST-1 assay; assay type: functional; method in brief: as §2
[17] = Antiproliferative activity against human […] cells after 72 hrs by WST-1 assay; assay type: functional; conditions: Homo sapiens, MCR5-SV2, 72 h; method in brief: as §5
Mus musculus [18] = assay: In-vivo inhibition of HDAC1 in human HCT116 cells xenografted CrTac:NCr-Fox1 nude mouse assessed as histone acetylation at 50 mg/kg, po administered daily for 16 days measured after hrs by Western blot analysis relative to control; assay type: functional, organism-based; parameters: dose 50 mg/kg; conditions: HCT-116
Method in brief: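 Female CrTac:NCr-Fox1(nu) mice, 6-8 weeks old, bearing bilateral sc HCT116 tumors (2 million cells). Daily oral 50 mg/kg in 10% DMSO-saline from day 6 (tumors ~5 mm) to day 16; vehicle controls. Tumor lysates taken 0.5, 1.0 and 4 h after the last dose. Western blot for acetylated histone H3 or α-tubulin, normalized to GAPDH.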

[19] = Ratio of drug level in spleen to plasma of CrTac:NCr-Fox1(nu) athymic mouse at 50 mg/kg, po administered daily for 16 days; assay type: ADME, organism-based; parameters: dose 50 mg/kg, route oral
Method in brief: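 Female CrTac:NCr-Fox1(nu) athymic mice, 6-8 weeks old, inoculated bilaterally sc with 2 million HCT116 colon carcinoma cells. Dosing at 50 mg/kg po daily in 10% DMSO-saline started on day 6 (tumors approx. 5 mm diameter). Controls received vehicle alone. On day 16, plasma, spleen and tumor were collected and frozen for PK assays of drug levels.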

Mus musculus [20] = assay: Toxicity in human HCT116 cells xenografted CrTac:NCr-Fox1 nude mouse at 50 mg/kg, po administered daily for 16 days; assay type: organism-based, HCT-116; parameters: dose 50 mg/kg, route oral; conditions: in vivo, 384 h
Method in brief: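 Female CrTac:NCr-Fox1(nu) athymic mice, 6-8 weeks old, given bilateral sc HCT116 implants (2 million cells). Oral dosing at 50 mg/kg in 10% DMSO-saline, once daily from day 6 (tumors ~5 mm mean diameter) until day 16. Controls received vehicle. Tumor size and body weight recorded three times weekly.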

[21] = Drug level in tumor of BALB/c mouse at 75 mg/kg, po administered daily for 14 days; assay type: ADME, organism-based, Neoplasm; parameters: dose 75 mg/kg, route oral; conditions: read-out: Drug uptake; method in brief: as §3

Chain of Histone deacetylase 2 (Q92769 whole entry): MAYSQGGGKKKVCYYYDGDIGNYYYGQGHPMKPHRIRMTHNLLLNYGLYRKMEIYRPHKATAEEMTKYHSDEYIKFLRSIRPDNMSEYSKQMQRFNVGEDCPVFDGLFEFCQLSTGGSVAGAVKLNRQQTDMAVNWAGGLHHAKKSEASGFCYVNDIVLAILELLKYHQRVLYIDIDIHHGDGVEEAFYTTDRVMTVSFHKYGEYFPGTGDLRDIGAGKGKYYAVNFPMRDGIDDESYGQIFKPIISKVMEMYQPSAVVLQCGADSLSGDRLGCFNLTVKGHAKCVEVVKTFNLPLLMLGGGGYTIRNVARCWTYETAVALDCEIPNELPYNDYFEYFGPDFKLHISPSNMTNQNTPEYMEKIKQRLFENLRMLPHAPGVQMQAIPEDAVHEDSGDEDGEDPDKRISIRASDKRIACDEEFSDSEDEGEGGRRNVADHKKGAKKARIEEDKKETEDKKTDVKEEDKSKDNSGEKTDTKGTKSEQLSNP

O=C(NO)c1cnc(N2C[C@@H]3[C@H](C2)[C@H]3NCc2ccc3cc(F)ccc3n2)nc1 [NANATINOSTAT]
Activity (LoVo [1]): Active | RatioGI50 (PC-3): 12.5 | pIC50 (Histone deacetylase 2): 8.40 | Activity (HCT-116 [2]): Active | AUC(0-t) [3]: 775 ng·h/mL | RatioGI50 (COR-L23 [4]): 10.5 | Activity (HCT-116 [5]): 48% | solubility [6]: 3 µg/mL (≈ 7.61 µM) | RatioGI50 (DU-145): 21.9 | half-life [7]: 54 min | RatioGI50 (A549): 22.8 | Activity (LoVo [8]): Active | clearance [9]: 134 mL/min/kg | RatioGI50 (HepG2): 20 | RatioGI50 (A2780 [10]): 15 | RatioGI50 (LoVo [11]): 12.1 | GI50 (A2780 [12]): 210 nM | RatioGI50 (MIA PaCa-2): 12.5 | RatioGI50 (COR-L23 [13]): 5 | AUCt (Rattus norvegicus [14]): 102 ng·h/mL | AUCt (Rattus norvegicus [15]): 124 ng·h/mL | RatioGI50 (HuT78): 9.5 | RatioGI50 (HCT-116 [16]): 10.3 | GI50 [17]: 110 nM

O=C(NO)c1cnc(N2C[C@@H]3[C@H](C2)[C@H]3NCc2ccc(Cl)cc2)nc1
inhibition (Mus musculus [18]): Active | Kp at 384 h [19]: 4 | pIC50 (Histone deacetylase 2): 7.85 | AUC(0-t) [3]: 436 ng·h/mL | Activity (HCT-116 [5]): 33% | GI50 (A2780 [12]): 410 nM | Activity (Mus musculus [20]): Non-toxic | concentration at 336 h [21]: 28 ng/mL
